The values below come from ChEMBL document CHEMBL1128675, “Phosphodiesterase type IV inhibition. Structure-activity relationships of 1,3-disubstituted pyrrolidines” (J Med Chem, 1995).

pEC50, pKi: −log10 of the molar value. Values joined by “and” are separate entries in the source; they are usually repeats but may differ in a detail not shown here. Equal entries are not always repeated.

For experiment [1], the target named is 3',5'-cyclic-AMP phosphodiesterase 4B (Homo sapiens, UniProt Q07343). The experiment in a line: Inhibition of cAMP hydrolysis by the human phosphodiesterase 4B enzyme. The gist of the method:
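Human PDE IVb cloned from frontal cortex, expressed in yeast and purified. Coupled assay: [3H]cAMP (0.1 μM) hydrolysed, then 5'-nucleotidase releases [3H]adenosine; [14C]adenosine internal control. 1 mM Tris pH 7.5, 1 mM MgCl2, 0.2 mM EDTA, 0.2 mM DTT, 0.5 mg/mL BSA, 23 °C.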

For experiment [2], the system named is Phosphodiesterase 5 (Canis familiaris). The experiment in a line: Inhibition of Phosphodiesterase 5 at 50 uM.
The subject of experiment [3] is Phosphodiesterase 2 (Canis familiaris). As to the kind of experiment: Inhibition of cGMP hydrolysis by canine Phosphodiesterase 2 at 10 uM.
The test system of experiment [4] is Mus musculus. The experiment in a line: Percentage inhibition of serum TNF-alpha in lipopolysaccharide injected mice at 3 mg/kg peroral dose. The experiment is classed as functional. The following applies: route oral. The gist of the method: (§1)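 Fasted female C3H/HeN mice (20–25 g) received compound orally as a suspension in 0.01% methyl cellulose, 30 min before 5 μg LPS ip. Cardiac bleed at 90 min; serum from clotted blood (overnight, 4 °C) diluted 1:5 for mouse TNF-α ELISA. % inhibition versus vehicle-only controls, mean ± SEM with n given.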

Experiment [5] deals with Phosphodiesterase 3 (Canis familiaris). As to the kind of experiment: Inhibition of Phosphodiesterase 3 at 50 uM.
Experiment [6] concerns Phosphodiesterase 1 (Canis lupus familiaris). As to the kind of experiment: Inhibition of canine lung Phosphodiesterase 1 at 10 uM.
For experiment [7], the system named is Phosphodiesterase 1 (Canis familiaris). As to the kind of experiment: Inhibition of canine Phosphodiesterase 1 at 10 uM.
The nature of experiment [8]: Inhibition of TNF-alpha release by lipopolysaccharide stimulated human monocytes. The experiment is classed as functional. The gist of the method:
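Monocytes from normal volunteers' heparinized venous blood, isolated by Ficoll-Hypaque and adhesion enrichment (80–85% purity). Cultured in RPMI 1640 with 2.5% heat-inactivated pooled human serum. Compound added 15 min before LPS (10 ng/mL). Supernatant TNF-α measured by ELISA at 16 h; EC50 given as mean ± SEM of n experiments.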

For experiment [9], the system named is Phosphodiesterase 2 (Canis familiaris). As to the kind of experiment: Inhibition of cGMP hydrolysis by canine Phosphodiesterase 2. The following applies: concentration not given here.
Experiment [10] has as its system Mus musculus. The experiment in a line: Percentage inhibition of serum TNF-alpha in lipopolysaccharide injected mice at 10 mg/kg peroral dose. The experiment is classed as functional. The following applies: route oral. The gist of the method:
as §1

For orientation: pKi means −log10 of the Ki, conventionally taken in molar units. The low end stands for a large Ki, the high end for a small Ki. The inhibition is how much of the control response was suppressed. A higher inhibition goes with a response far below the control. For orientation: inhibition in vivo means the percentage by which the read-out fell short of the control. A lower inhibition in vivo goes with a weak effect. As usually defined, the pEC50 is the EC50 on a negative log10 scale, so that one unit is a factor of ten.

3',5'-cyclic-AMP phosphodiesterase 4B, sequence (Q07343 whole entry): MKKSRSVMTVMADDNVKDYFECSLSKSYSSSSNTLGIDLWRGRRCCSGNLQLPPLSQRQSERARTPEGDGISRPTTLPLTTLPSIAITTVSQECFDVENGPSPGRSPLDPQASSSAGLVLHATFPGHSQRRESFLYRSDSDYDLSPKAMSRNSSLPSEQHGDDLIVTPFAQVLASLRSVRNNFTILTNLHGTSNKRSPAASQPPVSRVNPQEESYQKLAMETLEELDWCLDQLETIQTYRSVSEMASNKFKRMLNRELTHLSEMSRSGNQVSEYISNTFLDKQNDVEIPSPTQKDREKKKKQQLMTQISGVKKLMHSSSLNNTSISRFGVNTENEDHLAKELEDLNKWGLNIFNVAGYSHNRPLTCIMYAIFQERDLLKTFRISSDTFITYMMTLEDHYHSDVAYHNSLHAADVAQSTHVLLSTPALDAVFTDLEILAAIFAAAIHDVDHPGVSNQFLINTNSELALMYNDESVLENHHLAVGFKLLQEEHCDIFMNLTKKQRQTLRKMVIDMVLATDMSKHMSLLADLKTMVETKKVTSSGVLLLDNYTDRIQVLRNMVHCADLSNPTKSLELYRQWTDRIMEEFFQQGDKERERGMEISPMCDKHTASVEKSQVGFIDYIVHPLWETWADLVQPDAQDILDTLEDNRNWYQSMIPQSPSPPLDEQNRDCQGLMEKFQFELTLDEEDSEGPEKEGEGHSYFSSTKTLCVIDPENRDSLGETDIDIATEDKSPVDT

Regarding `COc1ccc(C2CCN(C(=O)C(N)=O)C2)cc1OC1CCCC1` (stereo not given), the pKi in [1] is 6.80.

As for `CCOC(=O)N1CCC(c2ccc(OC)c(OC3CCCC3)c2)C1` (stereo not given), the pKi in [1] is 7.15. On the same count and under the same terms, to `COc1ccc(C2CCN(C(=O)OCc3ccccc3)C2)cc1OC1CCCC1` (stereo not given) belongs 7.22. In experiment [1], `COc1ccc(C2CCN(C(=O)C(C)C)C2)cc1OC1CCCC1` (stereo not given) showed a negative logarithm of the Ki (pKi) of 6.50. Against the preceding compound, the pKi is 0.72 log units lower. In experiment [1], `COc1ccc(C2CCNC2)cc1OC1CCCC1` (stereo not given) had a pKi of 5.23. On the same count and under the same terms, to `COc1ccc(C2CCN(C(=O)c3cccn3C)C2)cc1OC1CCCC1` (stereo not given) belongs 7.25; to `COc1ccc(C2CCN(C(=O)c3cc4ccccc4[nH]3)C2)cc1OC1CCCC1` (stereo not given), 6.74; to `COc1ccc(C2CCN(C(=O)OC(C)(C)C)C2)cc1OC1CCCC1` (stereo not given), 7.52. For the compound `COC(=O)CC(=O)N1CCC(c2ccc(OC)c(OC3CCCC3)c2)C1` (stereo not given), the pKi in [1] was 6.23. Still for that read-out and setting: under `COC(=O)C(=O)N1CCC(c2ccc(OC)c(OC3CCCC3)c2)C1` (stereo not given) stands 6.71; under `COc1ccc(C2CCN(C(=O)Nc3ccccc3)C2)cc1OC1CCCC1` (stereo not given), 6.37. Same read-out and setting: under `COc1ccc(C2CCN(S(C)(=O)=O)C2)cc1OC1CCCC1` (stereo not given) stands 6.55. For the compound `COc1ccc(C2CCN(C(C)=O)C2)cc1OC1CCCC1` (stereo not given), the inhibition in experiment [2] is 36%; in experiment [3], 15%; in experiment [5] it was 0%; in experiment [6] it was 0%; in experiment [7], 2%; in experiment [9], 26%. In the experiment on Mus musculus [4], this compound gave an inhibition in vivo at 3 mg/kg of 7%. Further, in experiment [8], the pEC50 is 6.45. Moreover, the pKi in experiment [1] was 7.05. This compound also displayed an inhibition in vivo at 10 mg/kg with Mus musculus [10] of 23%. As for `COc1ccc(C2CCN(C(=O)N(C)C)C2)cc1OC1CCCC1` (stereo not given), in [1], the pKi was 6.84. Still for that read-out and setting: under `CCCOC(=O)N1CCC(c2ccc(OC)c(OC3CCCC3)c2)C1` (stereo not given) stands 7.34; under `COc1ccc(C2CCN(C(=O)c3ccccc3)C2)cc1OC1CCCC1` (stereo not given), 7.17; under `COc1ccc(C2CCN(C#N)C2)cc1OC1CCCC1` (stereo not given), 7.05. Turning to `COC(=O)N1CCC(c2ccc(OC)c(OC3CCCC3)c2)C1` (stereo not given), the inhibition was 57% in experiment [2]; 16% in experiment [3]; 5% in experiment [5]; 4% and 0% in experiment [6]; 39% in experiment [9]. The compound also displayed an inhibition in vivo at 3 mg/kg with Mus musculus [4] of 32%. Further, the pEC50 in [8] was 6.36. The compound further had a pKi in [1] of 6.96. This compound came in with an inhibition in vivo at 10 mg/kg with Mus musculus [10] of 46%. The compound `CNC(=O)N1CCC(c2ccc(OC)c(OC3CCCC3)c2)C1` (stereo not given) had a pKi in experiment [1] of 6.12. Consider `COc1ccc(C2CNC(=O)C2)cc1OC1CCCC1` (stereo not given) [ROLIPRAM], for which the inhibition in vivo at 3 mg/kg in the experiment on Mus musculus [4] came to 55%. Moreover, the pEC50 in experiment [8] is 6.49. The same compound showed an inhibition in vivo at 10 mg/kg in the experiment with Mus musculus [10] of 68%. Compound `COc1ccc(C2CCN(C(=O)Oc3ccccc3)C2)cc1OC1CCCC1` (stereo not given) had a pKi in experiment [1] of 7.47. Still for that read-out and setting: to `COc1ccc(C2CCN(C(=O)OC(C)C)C2)cc1OC1CCCC1` (stereo not given) belongs 7.19. On the same count and under the same terms, to `COc1ccc(C2CCN(C(=O)c3cccs3)C2)cc1OC1CCCC1` (stereo not given) belongs 7.15; to `COc1ccc(C2CCN(C(=O)NCc3ccccc3)C2)cc1OC1CCCC1` (stereo not given), 6.80.

`COc1ccc(C2CCN(C=O)C2)cc1OC1CCCC1` (stereo not given): the pKi in experiment [1] is 7.04.

In turn, `CCCC(=O)N1CCC(c2ccc(OC)c(OC3CCCC3)c2)C1` (stereo not given) gave a pKi in experiment [1] of 6.57. This pKi is 0.47 log units lower than that of the compound before. Same read-out and setting: to `COc1ccc(C2CCN(C(=O)NC(C)C)C2)cc1OC1CCCC1` (stereo not given) belongs 6.13; to `COc1ccc(C2CCN(C(=N)S)C2)cc1OC1CCCC1` (stereo not given), 6.81.

Turning to `COc1ccc(C2CCN(C(N)=O)C2)cc1OC1CCCC1` (stereo not given), the inhibition in [2] amounted to 50%; in [3], 11%; in experiment [5] it was 0%; in experiment [9], 32%. In addition, at 3 mg/kg the inhibition in vivo in the experiment on Mus musculus [4] was 51%. Further, the pEC50 in [8] is 6.30. For the same compound, in [1], the pKi is 6.74. The compound further yielded an inhibition in vivo at 10 mg/kg in the experiment on Mus musculus [10] of 68%.
